Legend:
[1] = molecular target: GABA-A receptor; anion channel; assay: Inhibition of specific binding of 1.5 nM [3H]diazepam to rat brain benzodiazepine receptors
[2] = test system: Rattus norvegicus; assay: Percent change in Geller-Seifter conflict schedule was determined in Long-Evans rats after (po) administration of gavage of 25 mg/kg; format: functional
How it was run: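 Long-Evans rats on a modified Geller-Seifter operant conflict schedule, with conflict-period responding scored. Compounds given by oral gavage as a 0.5% methylcellulose suspension at 25 mg/kg. Chlordiazepoxide reference given at 20 mg/kg.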

Row | IC50 [1] | SMILES | Change [2]
1 | 110 nM | CN(C)c1ncnc2c1nc(Br)n2Cc1cccc(N)c1 | 2%
2 | 8000 nM | CN(C)c1ncnc2c1nc(Br)n2Cc1cccc(NC(=O)c2ccccc2)c1 | –
3 | 360 nM | CNc1nc2c(N(C)C)ncnc2n1Cc1cccc(NC=O)c1 | –
4 | 25 nM | CN(C)c1ncnc2c1nc(Br)n2Cc1cccc(NC(N)=O)c1 | 9%
5 | 5700 nM | CN(C)c1ncnc2c1nc(N(C)C)n2Cc1ccccc1 | –
6 | 1800 nM | CN(C)c1ncnc2c1nc(O)n2Cc1cccc(N)c1 | –
7 | 600 nM | CN(C)c1ncnc2c1nc(N(C)C)n2Cc1cccc(N)c1 | -3%
8 | 34 nM | CN(C)c1ncnc2c1ncn2Cc1cccc(NC=O)c1 | -2%
9 | 1500 nM | CN(C)c1ncnc2c1nc(Br)n2Cc1cccc(NS(C)(=O)=O)c1 | –

Second part, the molecule before the results:

Row | SMILES | IC50 [1] | Change [2]
10 | CN(C)c1ncnc2c1nc(Br)n2Cc1cccc(NC=O)c1 | 11 nM | 9%
11 | CNc1nc2c(N(C)C)ncnc2n1Cc1ccccc1 | 17000 nM | –
12 | CN(C)c1ncnc2c1nc(N(C)C)n2Cc1cccc(NC=O)c1 | 110 nM | 0%
13 | COc1nc2c(N(C)C)ncnc2n1Cc1cccc(N)c1 | 1000 nM | 13%
14 | CN(C)c1ncnc2c1nc(Cl)n2Cc1cccc(N)c1 | 190 nM | 15%
15 | COc1nc2c(N(C)C)ncnc2n1Cc1ccccc1 | 5400 nM | –
16 | COC(=O)Nc1cccc(Cn2c(Br)nc3c(N(C)C)ncnc32)c1 | 5300 nM | –
17 | CC(=O)Nc1cccc(Cn2c(Br)nc3c(N(C)C)ncnc32)c1 | 840 nM | 3%
18 | CN(C)c1ncnc2c1nc(Br)n2Cc1ccccc1 | 3000 nM | –
19 | CN(C)c1ncnc2c1nc(O)n2Cc1cccc(NC=O)c1 | 130 nM | -15%
20 | CNc1nc2c(N(C)C)ncnc2n1Cc1cccc(N)c1 | 7300 nM | –
21 | Cc1nc2c(N(C)C)ncnc2n1Cc1ccccc1 | 8500 nM | –
